Results published in ChEMBL document CHEMBL2046311, “Design, synthesis, and molecular hybrids of caudatin and cinnamic acids as novel anti-hepatitis B virus agents” (Eur J Med Chem, 2012).

Key:
[1] = Selectivity index, ratio of CC50 for human HepG2(2.2.15) cells to IC50 for Hepatitis B virus infected in human HepG2(2.2.15) cells assessed as inhibition of viral e antigen secretion; assay type: functional
Method in brief: (§1)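 SI calculated as CC50 (MTT, HepG 2.2.15) divided by IC50 for the named read-out (HBV DNA by real-time PCR, or HBeAg or HBsAg secretion by ELISA), in the same cell line.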

[2] = Selectivity index, ratio of CC50 for human HepG2(2.2.15) cells to IC50 for Hepatitis B virus infected in human HepG2(2.2.15) cells assessed as inhibition of viral DNA replication; assay type: functional; method in brief: as §1
[3] = system: Hepatitis B virus; assay: Antiviral activity against Hepatitis B virus infected in human HepG2(2.2.15) cells assessed as inhibition of viral e antigen secretion by ELISA; assay type: functional, organism-based
Method in brief: (§2)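 HepG 2.2.15 cells in RPMI-1640 with 10% fetal calf serum at 37 °C, 5% CO2. Compounds dissolved in DMSO, culture DMSO below 2.5 μL/mL. Secreted HBeAg and HBsAg measured by ELISA. IC50 values are means of at least two experiments.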

[4] = system: Hepatitis B virus; assay: Antiviral activity against Hepatitis B virus infected in human HepG2(2.2.15) cells assessed as inhibition of viral surface antigen secretion by ELISA; assay type: functional, organism-based; method in brief: as §2
[5] = Selectivity index, ratio of CC50 for human HepG2(2.2.15) cells to IC50 for Hepatitis B virus infected in human HepG2(2.2.15) cells assessed as inhibition of viral surface antigen secretion; assay type: functional; method in brief: as §1
[6] = Cytotoxicity against human HepG2(2.2.15) cells by modified-MTT assay; assay type: cell-based
Method in brief: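 HepG 2.2.15 cells in RPMI-1640 with 10% fetal calf serum at 37 °C, 5% CO2. Compounds in DMSO, final DMSO below 2.5 μL/mL. Viability read by modified MTT method. CC50 is the mean of at least two experiments.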

[7] = system: Hepatitis B virus; assay: Antiviral activity against Hepatitis B virus infected in human HepG2(2.2.15) cells assessed as inhibition of viral DNA replication by PCR analysis; assay type: functional, organism-based
Method in brief: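 HepG 2.2.15 cells grown in RPMI-1640 with 10% fetal calf serum, […] and penicillin/streptomycin at 37 °C, 5% CO2. Compounds added in DMSO, kept below 2.5 μL/mL. HBV DNA quantified by SYBR Green real-time PCR with HBV-specific primers spanning 541–591 bp. IC50 values are means of at least two experiments.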

Structure (SMILES)	Ratio CC50/IC50 [1]	Ratio CC50/IC50 [2]	IC50 [3] [µM]	IC50 [4] [µM]	Ratio CC50/IC50 [5]	CC50 [6] [µM]	IC50 [7] [µM]
CCOc1ccccc1/C=C/C(=O)O[C@H]1CC[C@@]2(C)C(=CC[C@]3(O)[C@@H]2C[C@@H](OC(=O)/C=C(\C)C(C)C)[C@@]2(C)[C@]3(O)CC[C@@]2(O)C(C)=O)C1	>4.3	>143.8	404	40.6	>42.6	> 1730	12
CCOc1cccc(/C=C/C(=O)O[C@H]2CC[C@@]3(C)C(=CC[C@]4(O)[C@@H]3C[C@@H](OC(=O)/C=C(\C)C(C)C)[C@@]3(C)[C@]4(O)CC[C@@]3(O)C(C)=O)C2)c1	>15.2	>230.1	141	24.9	>85.9	> 2140	9.3
COc1cccc(/C=C/C(=O)O[C@H]2CC[C@@]3(C)C(=CC[C@]4(O)[C@@H]3C[C@@H](OC(=O)/C=C(\C)C(C)C)[C@@]3(C)[C@]4(O)CC[C@@]3(O)C(C)=O)C2)c1	>43.3	>241.2	24.9	10.5	>102	> 1080	4.46
CC(=O)[C@]1(O)CC[C@@]2(O)[C@]1(C)[C@H](OC(=O)/C=C(\C)C(C)C)C[C@@H]1[C@@]3(C)CC[C@H](OC(=O)/C=C/c4ccccc4[N+](=O)[O-])CC3=CC[C@]12O	>29.4	>71.4	52.7	37	>41.9	> 1550	21.7
COc1ccc(/C=C/C(=O)O[C@H]2CC[C@@]3(C)C(=CC[C@]4(O)[C@@H]3C[C@@H](OC(=O)/C=C(\C)C(C)C)[C@@]3(C)[C@]4(O)CC[C@@]3(O)C(C)=O)C2)cc1	>2.4	>127.1	569	108	>12.9	> 1380	10.9
CC(=O)[C@]1(O)CC[C@@]2(O)[C@]1(C)[C@H](OC(=O)/C=C(\C)C(C)C)C[C@@H]1[C@@]3(C)CC[C@H](OC(=O)/C=C/c4ccc(C)cc4)CC3=CC[C@]12O	–	46	> 550	108	5.1	550	12
CC(=O)[C@]1(O)CC[C@@]2(O)[C@]1(C)[C@H](OC(=O)/C=C(\C)C(C)C)C[C@@H]1[C@@]3(C)CC[C@H](OC(=O)/C=C/c4cccc(OC(F)(F)F)c4)CC3=CC[C@]12O	–	102.3	> 584	236	2.5	584	5.71
COc1cc(/C=C/C(=O)O[C@H]2CC[C@@]3(C)C(=CC[C@]4(O)[C@@H]3C[C@@H](OC(=O)/C=C(\C)C(C)C)[C@@]3(C)[C@]4(O)CC[C@@]3(O)C(C)=O)C2)ccc1OC(C)=O	–	<2.3	653	< 9.97	–	< 9.97	4.39
CC(=O)Oc1ccc(/C=C/C(=O)O[C@H]2CC[C@@]3(C)C(=CC[C@]4(O)[C@@H]3C[C@@H](OC(=O)/C=C(\C)C(C)C)[C@@]3(C)[C@]4(O)CC[C@@]3(O)C(C)=O)C2)cc1	–	<2	231	< 6.96	–	< 6.96	3.42
CC(=O)[C@]1(O)CC[C@@]2(O)[C@]1(C)[C@H](OC(=O)/C=C(\C)C(C)C)C[C@@H]1[C@@]3(C)CC[C@H](O)CC3=CC[C@]12O [CAUDATIN]	<1.3	6	> 183	–	1.7	–	–
CC(=O)[C@]1(O)CC[C@@]2(O)[C@]1(C)[C@H](OC(=O)/C=C(\C)C(C)C)C[C@@H]1[C@@]3(C)CC[C@H](OC(=O)/C=C/c4ccc(O)c(O)c4)CC3=CC[C@]12O	–	–	> 567	16.1	–	8.49	9.1
COc1cccc(/C=C/C(=O)O[C@H]2CC[C@@]3(C)C(=CC[C@]4(O)[C@@H]3C[C@@H](OC(=O)/C=C(\C)C(C)C)[C@@]3(C)[C@]4(O)CC[C@@]3(OC(=O)/C=C/c3cccc(OC)c3)C(C)=O)C2)c1	–	–	> 1370	> 1370	–	> 1370	> 342
C[C@H](Cn1cnc2c(N)ncnc21)OCP(=O)(O)O [TENOFOVIR ANHYDROUS]	>1.5	>2560.2	1160	–	>1.2	> 1740	0.68
CC(=O)[C@]1(O)CC[C@@]2(O)[C@]1(C)[C@H](OC(=O)/C=C(\C)C(C)C)C[C@@H]1[C@@]3(C)CC[C@H](OC(=O)/C=C/c4c(F)c(F)c(F)c(F)c4F)CC3=CC[C@]12O	–	–	353	26.3	–	< 8.22	9.9
CC(=O)[C@]1(OC(=O)/C=C/c2ccccc2[N+](=O)[O-])CC[C@@]2(O)[C@]1(C)[C@H](OC(=O)/C=C(\C)C(C)C)C[C@@H]1[C@@]3(C)CC[C@H](OC(=O)/C=C/c4ccccc4[N+](=O)[O-])CC3=CC[C@]12O	>3.3	–	522	116	>15	> 1740	> 434
COc1ccc(/C=C/C(=O)O[C@H]2CC[C@@]3(C)C(=CC[C@]4(O)[C@@H]3C[C@@H](OC(=O)/C=C(\C)C(C)C)[C@@]3(C)[C@]4(O)CC[C@@]3(OC(=O)/C=C/c3ccc(OC)c(OC)c3)C(C)=O)C2)cc1OC	>1.9	–	632	528	>2.3	> 1210	> 307
CC(=O)[C@]1(O)CC[C@@]2(O)[C@]1(C)[C@H](OC(=O)/C=C(\C)C(C)C)C[C@@H]1[C@@]3(C)CC[C@H](OC(=O)/C=C/c4cccc(C(F)(F)F)c4)CC3=CC[C@]12O	–	48.3	> 1190	112	6.4	718	14.9
CC(=O)[C@]1(O)CC[C@@]2(O)[C@]1(C)[C@H](OC(=O)/C=C(\C)C(C)C)C[C@@H]1[C@@]3(C)CC[C@H](OC(=O)/C=C/c4ccc(Cl)cc4)CC3=CC[C@]12O	–	43.1	> 701	119	5.9	701	16.3
CC(=O)[C@]1(OC(=O)/C=C/c2ccc(Cl)cc2)CC[C@@]2(O)[C@]1(C)[C@H](OC(=O)/C=C(\C)C(C)C)C[C@@H]1[C@@]3(C)CC[C@H](OC(=O)/C=C/c4ccc(Cl)cc4)CC3=CC[C@]12O	–	–	> 290	> 290	–	> 1160	> 290
CC(=O)[C@]1(O)CC[C@@]2(O)[C@]1(C)[C@H](OC(=O)/C=C(\C)C(C)C)C[C@@H]1[C@@]3(C)CC[C@H](OC(=O)/C=C/c4cc(C(F)(F)F)cc(C(F)(F)F)c4)CC3=CC[C@]12O	>2.1	–	612	433	>3	> 1280	> 321
